Assay results reported in ChEMBL document CHEMBL1121507, “Bronchodilator and antiulcer phenoxypyrimidinones” (1980).

How the values were obtained:
Cavia porcellus [1] = experiment: Evaluation of bronchodilator activity at dose 60 mg/kg perorally 1 hr prior to histamine aerosol exposure.; assay type: functional; settings: route oral
In short: (§1)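 Guinea pigs received drug po, dissolved in 1 N HCl or suspended in vehicle, 1 h before challenge. The challenge was 0.4% aqueous histamine nebulized at 6 psi into a closed chamber. Respiratory status was scored 0–4 (4 = unconsciousness). Percent protection compares the total score of 8 treated animals with a control group of 8 (control = 0, complete protection = 100), giving a single value.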

Cavia porcellus [2] = experiment: Respiratory status of guinea pigs exposed to histamine aerosol expressed as percent protection at a dose of 10 mg/kg (po); assay type: functional; in short: as §1
Cavia porcellus [3] = experiment: Respiratory status of guinea pigs exposed to histamine aerosol expressed as percent protection at a dose of 3 mg/kg (po); assay type: functional; in short: as §1
Cavia porcellus [4] = experiment: Respiratory status of guinea pigs exposed to histamine aerosol expressed as percent protection at a dose of 30 mg/kg (po); assay type: functional; in short: as §1
Cavia porcellus [5] = experiment: Respiratory status of guinea pigs exposed to histamine aerosol expressed as percent protection at a dose of 60 mg/kg (po); assay type: functional; in short: as §1
Rattus norvegicus [6] = experiment: Evaluation of antiulcer activity (% decrease in total number of lesions in cold-restraint, stressed rats) at peroral dose 10 mg/kg.; assay type: functional; settings: route oral
In short: (§2)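 Nonfasted female Sprague–Dawley rats (90–120 g) were immobilized supine and held at 12 °C for 3 h to induce gastric ulceration. Drug was suspended in saline with 10 g/L carboxymethylcellulose and 1 g/L Tween 80 and given po or ip 3 h before stress. Rats were then killed and stomachs removed. Readout: percent decrease in total lesion number versus controls. Active: p ≤ 0.05.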

Rattus norvegicus [7] = experiment: Evaluation of antiulcer activity( percent decrease in total number of lesions in cold-restraint, stressed rats) at intraperitoneal dose at 100 mg/kg; Inactive; assay type: functional; in short: as §2
Cavia porcellus [8] = experiment: Respiratory status of guinea pigs exposed to histamine aerosol expressed as percent protection 2 hr at a dose of 60 mg/kg (po)
Cavia porcellus [9] = experiment: Respiratory status of guinea pigs exposed to histamine aerosol expressed as percent protection 4 hr at a dose of 60 mg/kg (po)
Cavia porcellus [10] = experiment: Respiratory status of guinea pigs exposed to histamine aerosol expressed as percent protection 8 hr at a dose of 60 mg/kg (po)
Rattus norvegicus [11] = experiment: Evaluation of antiulcer activity( percent decrease in total number of lesions in cold-restraint, stressed rats) at intraperitoneal dose at 32 mg/kg; Inactive; assay type: functional; in short: as §2
Rattus norvegicus [12] = experiment: Evaluation of antiulcer activity( percent decrease in total number of lesions in cold-restraint, stressed rats) at intraperitoneal dose at 100 mg/kg; Active; assay type: functional; in short: as §2
Cavia porcellus [13] = experiment: Respiratory status of guinea pigs exposed to histamine aerosol expressed as percent protection 2 hr at a dose of 60 mg/kg (po); assay type: functional
In short: (§3)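 Duration study in guinea pigs: 60 mg/kg po given 2, 4 or 8 h before exposure to aerosol from 0.4% aqueous histamine nebulized at 6 psi in a closed chamber. Respiratory distress was scored 0–4. Percent protection compares the total score of 8 treated animals with 8 controls (control = 0, complete protection = 100).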

Cavia porcellus [14] = experiment: Respiratory status of guinea pigs exposed to histamine aerosol expressed as percent protection 4 hr at a dose of 60 mg/kg (po); assay type: functional; in short: as §3
Cavia porcellus [15] = experiment: Respiratory status of guinea pigs exposed to histamine aerosol expressed as percent protection 8 hr at a dose of 60 mg/kg (po); assay type: functional; in short: as §3
Rattus norvegicus [16] = experiment: Evaluation of antiulcer activity (percent decrease in total number of lesions in cold-restraint, stressed rats) at peroral dose 10 mg/kg; Active; assay type: functional; settings: route oral; in short: as §2
Rattus norvegicus [17] = experiment: Evaluation of antiulcer activity (percent decrease in total number of lesions in cold-restraint, stressed rats) at peroral dose 10 mg/kg; Inactive; settings: route oral
Rattus norvegicus [18] = experiment: Evaluation of antiulcer activity (percent decrease in total number of lesions in cold-restraint, stressed rats) at intraperitoneal dose at 100 mg/kg; Inactive; assay type: functional; in short: as §2
Rattus norvegicus [19] = experiment: Evaluation of antiulcer activity (percent decrease in total number of lesions in cold-restraint, stressed rats) at intraperitoneal dose at 100 mg/kg; Active; assay type: functional; in short: as §2
Cavia porcellus [20] = experiment: Evaluation of bronchodilator activity at dose 60 mg/kg perorally 1 hr prior to histamine aerosol exposure; 20-30; assay type: functional; settings: route oral
In short: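 Guinea pigs got 60 mg/kg po, either dissolved in 1 N HCl or suspended in vehicle; controls got vehicle. After 1 h each was challenged with histamine aerosol: 0.4% aqueous histamine nebulized at 6 psi into a closed chamber. Respiration was scored 0–4, with 4 being unconsciousness. Percent protection came from comparing the total score of eight treated animals with a control group of eight, giving a single value.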

Row | SMILES | Protection (Cavia porcellus [1]) | Decrease (Rattus norvegicus [6]) | Decrease (Rattus norvegicus [7]) | other results
1 | Oc1ncncc1Oc1ccccc1Cl | 13% |  |  | 
2 | Oc1ncc(Oc2ccc(Cl)cc2)cn1 | 92% | 7% | 0% | Protection (Cavia porcellus [2]): 37%; Protection (Cavia porcellus [3]): 22%; Protection (Cavia porcellus [4]): 71%; Protection (Cavia porcellus [5]): 92%; Protection (Cavia porcellus [8]): 94%; Protection (Cavia porcellus [9]): 94%; Protection (Cavia porcellus [10]): 88%
3 | Oc1ncncc1Oc1cccc(Cl)c1 | 13% |  |  | Decrease (Rattus norvegicus [11]): 18%
4 | COc1ccc(Oc2cncnc2O)cc1 | 26% | 0% |  | 
5 | Cc1cc(C)cc(Oc2cnc(O)nc2)c1 | 38% | 50% |  | Decrease (Rattus norvegicus [12]): 53%
6 | Cc1ccc(Oc2cnc(O)nc2)cc1 | 86% |  | 0% | Protection (Cavia porcellus [13]): 86%; Protection (Cavia porcellus [14]): 8%; Protection (Cavia porcellus [15]): 10%; Protection (Cavia porcellus [2]): 18%; Protection (Cavia porcellus [3]): 2%; Protection (Cavia porcellus [4]): 81%; Protection (Cavia porcellus [5]): 86%; Decrease (Rattus norvegicus [16]): 57%
7 | Oc1ncc(Oc2ccc(Cl)cc2Cl)cn1 | 47% | 22% | 19% | 
8 | Cc1ccc(Oc2cnc(O)nc2)cc1C | 14% | 54% | 53% | 
9 | Cc1cccc(Oc2cnc(O)nc2O)c1 | 7% | 0% |  | Decrease (Rattus norvegicus [12]): 67%
10 | CSc1ccc(Oc2cnc(O)nc2)cc1 | 55% | 0% | 0% | 
11 | Oc1ncc(Oc2ccccc2)cn1 | 28% |  |  | Decrease (Rattus norvegicus [16]): 37%; Decrease (Rattus norvegicus [12]): 81%
12 | Cc1ccccc1Oc1cnc(O)nc1 | 6% | 0% | 25% | 
13 | COc1ccc(Oc2cnc(O)nc2)cc1 | 45% | 0% | 0% | 
14 | CCc1ccc(Oc2cnc(O)nc2)cc1 | 98% | 0% | 27% | 
15 | CCc1cccc(Oc2cnc(O)nc2)c1 | 3% | 28% |  | Decrease (Rattus norvegicus [12]): 53%
16 | Cc1cc(Oc2cnc(O)nc2)ccc1Cl | 6% | 0% | 14% | 
17 | Oc1ncncc1Oc1ccccc1 | 23% | 0% |  | 
18 | Cc1cccc(Oc2cncnc2O)c1 | 28% | 0% |  | 
19 | Oc1ncc(Oc2ccc(Br)cc2)cn1 | 90% | 0% | 0% | 
20 | Oc1ncc(Oc2cccc(Cl)c2)cn1 | 22% | 22% | 0% | 

Row | SMILES | Protection (Cavia porcellus [1]) | Decrease (Rattus norvegicus [6]) | Decrease (Rattus norvegicus [7]) | other results
21 | COc1cccc(Oc2cncnc2O)c1 | 7% | 0% |  | 
22 | Oc1ncc(Sc2ccc(Cl)cc2)cn1 | 63% |  |  | 
23 | Oc1ncc(Oc2ccccc2)c(O)n1 | 25% | 22% |  | 
24 | Oc1ncncc1Oc1ccc(Cl)c(Cl)c1 | 45% |  |  | 
25 | Oc1ncc(Sc2ccccc2)cn1 | 23% | 45% | 47% | 
26 | Cc1ccc(Oc2cnc(O)nc2)c(C)c1 |  |  | 0% | Decrease (Rattus norvegicus [17]): 6%
27 | Oc1ncc(Oc2ccc(Cl)cc2)c(O)n1 | 50% | 35% |  | 
28 | Cc1ccc(Oc2cnc(O)nc2O)cc1 | 35% | 0% |  | 
29 | Oc1ncc(Oc2cccc(C(F)(F)F)c2)cn1 | 26% | 39% |  | 
30 | CC(C)c1ccc(Oc2cnc(O)nc2)cc1 | 0% | 0% | 9% | 
31 | Oc1ncncc1Oc1ccc(F)cc1 | 80% | 28% |  | 
32 | Oc1ncc(Oc2ccc(F)cc2)cn1 | 66% | 0% | 0% | 
33 | COc1cccc(Oc2cnc(O)nc2)c1 | 3% | 55% |  | Decrease (Rattus norvegicus [12]): 82%
34 | C[S+]([O-])c1ccc(Oc2cnc(O)nc2)cc1 (configuration not stated) | 10% | 50% | 0% | 
35 | Oc1ncncc1Oc1ccc(Cl)cc1 | 92% |  |  | Decrease (Rattus norvegicus [18]): 0%
36 | Cc1ccc(Oc2cncnc2O)cc1 | 92% | 27% |  | 
37 | Cc1cccc(Sc2cnc(O)nc2)c1 |  |  |  | Decrease (Rattus norvegicus [19]): 78%; Decrease (Rattus norvegicus [17]): 0%
38 | Cc1ccc(Sc2cnc(O)nc2)cc1 | 26% | 18% |  | Decrease (Rattus norvegicus [12]): 64%
39 | Cn1c(=O)c2nc[nH]c2n(C)c1=O.O [THEOPHYLLINE] |  |  |  | Protection (Cavia porcellus [20]): 20%
40 | Cc1cccc(Oc2cnc(=O)[nH]c2)c1 [TOLIMIDONE] | 3% |  |  | Decrease (Rattus norvegicus [16]): 38%; Decrease (Rattus norvegicus [12]): 70%
